Measurements published in ChEMBL document CHEMBL1138751, “Dipeptidomimetic ketomethylene isosteres as pro-moieties for drug transport via the human intestinal di-/tripeptide transporter hPEPT1: design, synthesis, stability, and biological investigations” (J Med Chem, 2004).

What was measured:
[1] = target: T1, Solute carrier family 15 member 1 (Homo sapiens, UniProt P46059); experiment: Affinity for hPEPT1 in mature Caco-2 cell monolayers using [14C]-Gly-Sar
T1 sequence (P46059 whole entry): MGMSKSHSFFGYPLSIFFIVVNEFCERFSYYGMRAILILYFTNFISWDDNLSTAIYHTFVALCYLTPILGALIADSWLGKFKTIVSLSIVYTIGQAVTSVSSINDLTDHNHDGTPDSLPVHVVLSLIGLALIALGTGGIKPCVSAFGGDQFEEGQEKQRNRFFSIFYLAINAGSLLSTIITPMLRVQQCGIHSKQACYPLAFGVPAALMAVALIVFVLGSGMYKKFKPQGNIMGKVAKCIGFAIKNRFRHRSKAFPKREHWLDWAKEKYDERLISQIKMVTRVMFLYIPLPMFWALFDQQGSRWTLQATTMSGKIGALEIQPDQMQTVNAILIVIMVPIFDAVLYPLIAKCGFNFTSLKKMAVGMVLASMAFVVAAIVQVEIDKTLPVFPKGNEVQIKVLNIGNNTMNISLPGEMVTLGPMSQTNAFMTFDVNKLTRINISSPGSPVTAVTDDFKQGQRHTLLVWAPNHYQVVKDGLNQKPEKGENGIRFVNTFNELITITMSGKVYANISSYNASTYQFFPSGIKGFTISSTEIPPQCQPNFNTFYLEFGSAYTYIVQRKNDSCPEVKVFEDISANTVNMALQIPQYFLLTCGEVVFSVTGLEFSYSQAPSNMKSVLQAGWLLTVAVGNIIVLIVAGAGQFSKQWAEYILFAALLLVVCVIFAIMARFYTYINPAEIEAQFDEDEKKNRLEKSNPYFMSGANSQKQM
Method in brief: (§1)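 Caco-2 monolayers on Transwell filters, used 25–27 days after seeding (TEER 354 ± 41 […]). Compound at varying concentrations plus 0.5 μCi [14C]-Gly-Sar in apical MES-buffered HBSS (pH 6.0, 0.05% BSA); HEPES buffer (pH 7.4) basolateral. Incubated 5 min at 37 °C with shaking, washed with ice-cold HBSS, and cell-associated radioactivity counted. Inhibition fitted to a Hill-type equation for IC50; Ki derived by Cheng–Prusoff using Gly-Sar Km 1.1 mM. Duplicates in three passages.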

[2] = target: T1, Solute carrier family 15 member 1; experiment: Inhibition of [14C]Gly-Sar transport by hPEPT1 in Caco-2 cell monolayers; type: cell-based; method in brief: as §1

| Compound | Ki [1] | IC50 [2] |
| --- | --- | --- |
| N[C@@H](Cc1ccccc1)C(=O)CCC(=O)OCc1ccccc1 | 905 µM | 915 µM |
| CC(C)[C@H](N)C(=O)CCC(=O)OCc1ccccc1 | 133 µM | 134 µM |
| N[C@@H](Cc1ccccc1)C(=O)C[C@@H](CC(=O)OCc1ccccc1)C(=O)O | 68 µM | 69 µM |

More lines, in order of falling Ki [1], values ahead:

| Ki [1] | IC50 [2] | Compound |
| --- | --- | --- |
| 417 µM | 422 µM | NC(CC(=O)OCc1ccccc1)C(=O)CCC(=O)O (stereo not given) |
| 19 µM | 19 µM | CC(C)[C@H](N)C(=O)C[C@@H](CC(=O)OCc1ccccc1)C(=O)O |
